Experimental data as given in ChEMBL document CHEMBL5661986, “Discovery of the SMYD3 Inhibitor BAY-6035 Using Thermal Shift Assay (TSA)-Based High-Throughput Screening” (SLAS Discov, 2021).
In brackets after ≈: the same amount, converted by molar mass. Activity calls are given as the source filed them. The rule behind the calls is not given here.

Columns and labels:
[1] = target: Histone-lysine N-methyltransferase 2C (Homo sapiens) (UniProt Q8NEZ4); test: Inhibition of MLL3 (unknown origin)
[2] = target: Platelet-derived growth factor receptor beta (Homo sapiens, UniProt P09619); test: Inhibition of PDGFR beta (unknown origin)
[3] = target: DNMT3B-DNMT3L complex (Homo sapiens) (UniProt Q9UBC3+Q9UJW3); test: Inhibition of DNMT3B/DNMT3L (unknown origin); type: protein-complex assay
[4] = target: NUAK family SNF1-like kinase 1 (Homo sapiens, UniProt O60285); test: Inhibition of NUAK1 (unknown origin) in presence of ATP
[5] = target: T1, Histone-lysine N-methyltransferase SMYD3 (Homo sapiens) (UniProt Q9H7B4); test: Binding affinity to biotinylated SMYD3 (unknown origin) assessed as association rate constant (Kon) using S-adenosyl-l-methionine as substrate by surface plasmon resonance analysis
T1 sequence (whole entry): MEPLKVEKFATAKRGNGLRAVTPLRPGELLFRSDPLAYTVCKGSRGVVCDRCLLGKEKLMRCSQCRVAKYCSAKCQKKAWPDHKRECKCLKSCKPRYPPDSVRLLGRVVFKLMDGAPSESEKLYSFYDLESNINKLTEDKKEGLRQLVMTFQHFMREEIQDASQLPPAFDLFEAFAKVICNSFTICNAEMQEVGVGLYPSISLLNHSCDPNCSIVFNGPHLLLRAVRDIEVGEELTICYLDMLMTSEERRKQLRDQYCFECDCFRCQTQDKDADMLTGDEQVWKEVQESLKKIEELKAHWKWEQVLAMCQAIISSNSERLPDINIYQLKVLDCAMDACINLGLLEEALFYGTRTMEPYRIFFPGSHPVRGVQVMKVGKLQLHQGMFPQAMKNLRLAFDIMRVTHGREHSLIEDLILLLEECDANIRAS
In short: (§1)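 Biotinylated SMYD3 (aa 1–428) captured (~4700 RU) on streptavidin chip, empty reference flow cell; 25 °C; running buffer 20 mM HEPES pH 7.4, 150 mM NaCl, 3 mM EDTA, 0.05% Tween-20, 2% DMSO, plus 50 µM SAM. Single-cycle kinetics, five concentrations 25–2000 nM, 60 s contact, 300 s dissociation, 30 µL/min; triplicate.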

[6] = target: Histone-lysine N-methyltransferase PRDM9 (Homo sapiens) (UniProt Q9NQV7); test: Inhibition of PRDM9 (unknown origin)
[7] = target: Dual specificity tyrosine-phosphorylation-regulated kinase 1A (Homo sapiens, UniProt Q13627); test: Inhibition of human DYRK1a
[8] = target: T1, Histone-lysine N-methyltransferase SMYD3 (Homo sapiens); test: Binding affinity to recombinant human SMYD3 expressed in Escherichia coli assessed as change in entropy at 0.3 mM by isothermal titration calorimetry
In short: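 Syringe held compound at 0.3 mM in 20 mM HEPES pH 7.4, 150 mM NaCl, 0.005% Tween 20, 2.5% DMSO; eight 4 µL injections at 180 s intervals into SMYD3.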

[9] = target: Protein arginine N-methyltransferase 8 (Homo sapiens) (UniProt Q9NR22); test: Inhibition of PRMT8 (unknown origin)
[10] = target: T2, Histone-lysine N-methyltransferase SMYD3 (Homo sapiens, UniProt Q9H7B4); test: Binding affinity to recombinant human SMYD3 expressed in Escherichia coli assessed as catalytic inhibition using DYDNPIFEKFGKGGTYPRRYHVSYHGK-Biotin as substrate by scintillation proximity assay
T2 sequence (Q9H7B4 whole entry): T1 sequence (whole entry)

[11] = target: T1, Histone-lysine N-methyltransferase SMYD3 (Homo sapiens); test: Binding affinity to biotinylated SMYD3 (unknown origin) assessed as dissociation rate constant (Koff) using S-adenosyl-l-methionine as substrate by surface plasmon resonance analysis; in short: as §1
[12] = target: Mitogen-activated protein kinase 7 (Homo sapiens, UniProt Q13164); test: Inhibition of GST-tagged ERK5 catalytic domain (unknown origin) in presence of ATP
[13] = target: Histone-lysine N-methyltransferase KMT5B (Homo sapiens) (UniProt Q4FZB7); test: Inhibition of SUV420H1 (unknown origin)
Hs-578T = test: Antiproliferative activity against human Hs-578T cells assessed as inhibition of cell viability measured for 3 to 5 days by alamar blue staining based assay; type: functional
[14] = target: Protein arginine N-methyltransferase 3 (Homo sapiens) (UniProt O60678); test: Inhibition of PRMT3 (unknown origin)
[15] = target: RNA 5'-monophosphate methyltransferase (Homo sapiens) (UniProt Q7Z5W3); test: Inhibition of BCDIN3D (unknown origin)
[16] = Kinetic solubility of the compound at pH 6.5; type: physicochemical; conditions: buffer, read-out: Kinetic_solubility
MDA-MB-231 = test: Antiproliferative activity against human MDA-MB-231 cells assessed as inhibition of cell viability measured for 3 to 5 days by alamar blue staining based assay; type: functional
[17] = target: MAP kinase-interacting serine/threonine-protein kinase 1 (Homo sapiens, UniProt Q9BUB5); test: Inhibition of MKNK1 (unknown origin) in presence of ATP
[18] = target: High affinity nerve growth factor receptor (Homo sapiens, UniProt P04629); test: Inhibition of human TRK-A
Homo sapiens = species: Homo sapiens; test: Selectivity ratio of IC50 for recombinant human SMYD3 to the IC50 for inhibition of SMYD3- dependent MAP3K2 methylation
[19] = target: Glycogen synthase kinase-3 beta (Homo sapiens, UniProt P49841); test: Inhibition of GSK-3-beta (unknown origin) by HTRF assay
[20] = target: Cyclin-dependent kinase 12 (Homo sapiens, UniProt Q9NYV4); test: Inhibition of CDK12 (unknown origin) by using c-myc peptide as substrate in presence of ATP
[21] = target: Serine/threonine-protein kinase TBK1 (Homo sapiens, UniProt Q9UHD2); test: Inhibition of TBK1 (unknown origin) in presence of ATP by HTRF assay
Aurora kinase A = Aurora kinase A (Homo sapiens, UniProt O14965); test: Inhibition of Aurora A (unknown origin) by HTRF assay
[22] = target: Ribosomal protein S6 kinase alpha-6 (Homo sapiens, UniProt Q9UK32); test: Inhibition of RSK4 (unknown origin)
[23] = Antiproliferative activity against human NCI-H2110 cells assessed as inhibition of cell viability measured for 3 to 5 days by alamar blue staining based assay; type: functional
[24] = target: Epidermal growth factor receptor (Homo sapiens, UniProt P00533); test: Inhibition of EGFR (unknown origin) in presence of ATP
[25] = target: Protein arginine N-methyltransferase 9 (Homo sapiens) (UniProt Q6P2P2); test: Inhibition of PRMT9 (unknown origin)
[26] = target: MAP kinase-interacting serine/threonine-protein kinase 2 (Homo sapiens, UniProt Q9HBH9); test: Inhibition of MKNK2 (unknown origin) in presence of ATP
[27] = target: Serine/threonine-protein kinase 4 (Homo sapiens, UniProt Q13043); test: Inhibition of MST1 (unknown origin)
[28] = target: Histone-arginine methyltransferase CARM1 (Homo sapiens) (UniProt Q86X55); test: Inhibition of PRMT4 (unknown origin)
[29] = target: Mitotic checkpoint serine/threonine-protein kinase BUB1 (Homo sapiens, UniProt O43683); test: Inhibition of Bub1 (unknown origin) in presence of ATP
Mitotic checkpoint serine/threonine-protein kinase BUB1, sequence (O43683 whole entry): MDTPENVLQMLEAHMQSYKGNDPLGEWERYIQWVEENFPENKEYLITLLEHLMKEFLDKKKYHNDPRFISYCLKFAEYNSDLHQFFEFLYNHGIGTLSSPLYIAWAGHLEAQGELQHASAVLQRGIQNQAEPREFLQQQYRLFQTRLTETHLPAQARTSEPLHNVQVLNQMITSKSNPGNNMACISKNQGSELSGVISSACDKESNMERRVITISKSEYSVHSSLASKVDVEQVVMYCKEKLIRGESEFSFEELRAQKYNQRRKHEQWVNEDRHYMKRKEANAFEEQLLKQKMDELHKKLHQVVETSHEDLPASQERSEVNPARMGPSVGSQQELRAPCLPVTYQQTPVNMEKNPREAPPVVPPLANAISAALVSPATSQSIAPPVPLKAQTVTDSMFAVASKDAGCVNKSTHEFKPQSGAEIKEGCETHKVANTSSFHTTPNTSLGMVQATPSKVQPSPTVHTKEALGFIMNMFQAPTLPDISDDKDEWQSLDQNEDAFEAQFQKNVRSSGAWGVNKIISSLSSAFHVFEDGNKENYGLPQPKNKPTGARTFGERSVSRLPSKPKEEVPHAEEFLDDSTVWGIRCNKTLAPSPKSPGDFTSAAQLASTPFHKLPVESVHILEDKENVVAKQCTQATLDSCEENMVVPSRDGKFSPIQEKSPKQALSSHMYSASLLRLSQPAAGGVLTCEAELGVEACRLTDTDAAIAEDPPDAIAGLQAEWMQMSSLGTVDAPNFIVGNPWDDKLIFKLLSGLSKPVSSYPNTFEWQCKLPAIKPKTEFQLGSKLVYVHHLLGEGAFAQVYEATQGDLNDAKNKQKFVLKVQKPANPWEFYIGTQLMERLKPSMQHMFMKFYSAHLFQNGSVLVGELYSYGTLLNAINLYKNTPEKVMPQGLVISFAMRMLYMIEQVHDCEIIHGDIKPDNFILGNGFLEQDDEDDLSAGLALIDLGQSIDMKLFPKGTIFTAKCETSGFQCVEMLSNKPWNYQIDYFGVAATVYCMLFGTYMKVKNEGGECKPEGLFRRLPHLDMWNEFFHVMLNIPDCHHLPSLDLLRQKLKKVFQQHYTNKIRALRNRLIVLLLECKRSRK

MAP kinase-interacting serine/threonine-protein kinase 2, sequence (Q9HBH9 whole entry): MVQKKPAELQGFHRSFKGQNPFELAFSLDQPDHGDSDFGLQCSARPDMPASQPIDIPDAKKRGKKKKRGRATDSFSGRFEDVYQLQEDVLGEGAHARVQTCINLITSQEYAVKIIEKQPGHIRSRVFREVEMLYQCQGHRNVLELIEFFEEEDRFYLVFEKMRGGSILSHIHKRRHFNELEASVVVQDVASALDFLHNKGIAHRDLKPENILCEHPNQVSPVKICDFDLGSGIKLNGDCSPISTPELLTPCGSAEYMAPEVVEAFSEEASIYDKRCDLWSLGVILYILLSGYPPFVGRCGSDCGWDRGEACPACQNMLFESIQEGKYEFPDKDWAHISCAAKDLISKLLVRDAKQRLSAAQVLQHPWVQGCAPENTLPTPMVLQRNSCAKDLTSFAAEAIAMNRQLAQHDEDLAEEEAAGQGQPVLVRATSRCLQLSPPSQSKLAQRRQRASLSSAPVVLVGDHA
Serine/threonine-protein kinase TBK1, sequence (Q9UHD2 whole entry): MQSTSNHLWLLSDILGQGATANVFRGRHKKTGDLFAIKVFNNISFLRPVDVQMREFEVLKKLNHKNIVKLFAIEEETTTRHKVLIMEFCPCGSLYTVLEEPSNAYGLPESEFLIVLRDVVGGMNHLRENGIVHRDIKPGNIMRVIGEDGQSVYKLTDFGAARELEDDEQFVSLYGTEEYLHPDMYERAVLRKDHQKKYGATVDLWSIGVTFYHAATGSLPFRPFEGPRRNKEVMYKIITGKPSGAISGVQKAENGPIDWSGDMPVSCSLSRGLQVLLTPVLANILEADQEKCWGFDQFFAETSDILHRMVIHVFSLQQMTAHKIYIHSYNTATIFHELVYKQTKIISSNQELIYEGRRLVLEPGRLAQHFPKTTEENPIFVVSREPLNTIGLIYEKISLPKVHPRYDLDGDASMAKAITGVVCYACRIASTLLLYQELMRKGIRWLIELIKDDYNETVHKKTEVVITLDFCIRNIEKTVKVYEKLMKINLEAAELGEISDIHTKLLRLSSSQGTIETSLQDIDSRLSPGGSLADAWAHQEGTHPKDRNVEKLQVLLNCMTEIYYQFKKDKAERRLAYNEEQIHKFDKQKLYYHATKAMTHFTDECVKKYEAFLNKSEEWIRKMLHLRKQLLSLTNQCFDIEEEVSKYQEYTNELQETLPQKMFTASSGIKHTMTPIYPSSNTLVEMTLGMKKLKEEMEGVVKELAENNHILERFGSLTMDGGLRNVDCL
Epidermal growth factor receptor, sequence (P00533 whole entry): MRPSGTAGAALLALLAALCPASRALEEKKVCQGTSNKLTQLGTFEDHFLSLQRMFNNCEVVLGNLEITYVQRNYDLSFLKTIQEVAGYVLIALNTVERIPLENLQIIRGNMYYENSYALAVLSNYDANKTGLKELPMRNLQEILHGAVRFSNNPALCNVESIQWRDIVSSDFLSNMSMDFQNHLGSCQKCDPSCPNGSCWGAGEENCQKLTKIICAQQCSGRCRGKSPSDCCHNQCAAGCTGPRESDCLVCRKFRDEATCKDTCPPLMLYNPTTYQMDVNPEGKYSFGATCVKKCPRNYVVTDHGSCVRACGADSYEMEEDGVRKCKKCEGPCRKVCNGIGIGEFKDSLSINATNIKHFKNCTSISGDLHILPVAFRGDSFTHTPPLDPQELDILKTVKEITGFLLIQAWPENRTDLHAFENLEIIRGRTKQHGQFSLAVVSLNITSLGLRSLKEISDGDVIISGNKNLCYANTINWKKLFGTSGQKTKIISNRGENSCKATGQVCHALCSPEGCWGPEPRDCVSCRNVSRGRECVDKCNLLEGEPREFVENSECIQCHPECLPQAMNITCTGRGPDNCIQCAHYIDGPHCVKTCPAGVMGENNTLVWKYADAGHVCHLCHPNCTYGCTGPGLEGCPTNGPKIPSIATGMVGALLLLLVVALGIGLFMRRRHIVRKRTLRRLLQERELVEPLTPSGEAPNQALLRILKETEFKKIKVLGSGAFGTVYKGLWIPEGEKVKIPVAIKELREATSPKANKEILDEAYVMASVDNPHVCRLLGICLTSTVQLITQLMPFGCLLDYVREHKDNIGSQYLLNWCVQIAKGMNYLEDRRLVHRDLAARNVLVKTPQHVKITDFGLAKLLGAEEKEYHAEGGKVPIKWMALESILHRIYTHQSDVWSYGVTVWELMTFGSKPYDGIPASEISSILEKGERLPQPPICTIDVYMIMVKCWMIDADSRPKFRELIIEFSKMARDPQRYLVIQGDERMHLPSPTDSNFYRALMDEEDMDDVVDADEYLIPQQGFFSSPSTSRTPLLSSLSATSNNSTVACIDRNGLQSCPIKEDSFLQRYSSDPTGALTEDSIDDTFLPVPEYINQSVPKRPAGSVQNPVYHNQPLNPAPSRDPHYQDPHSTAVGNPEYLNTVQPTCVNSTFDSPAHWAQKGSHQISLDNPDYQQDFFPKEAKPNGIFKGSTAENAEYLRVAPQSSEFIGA
Histone-lysine N-methyltransferase KMT5B (Homo sapiens), sequence (Q4FZB7 whole entry, looked up): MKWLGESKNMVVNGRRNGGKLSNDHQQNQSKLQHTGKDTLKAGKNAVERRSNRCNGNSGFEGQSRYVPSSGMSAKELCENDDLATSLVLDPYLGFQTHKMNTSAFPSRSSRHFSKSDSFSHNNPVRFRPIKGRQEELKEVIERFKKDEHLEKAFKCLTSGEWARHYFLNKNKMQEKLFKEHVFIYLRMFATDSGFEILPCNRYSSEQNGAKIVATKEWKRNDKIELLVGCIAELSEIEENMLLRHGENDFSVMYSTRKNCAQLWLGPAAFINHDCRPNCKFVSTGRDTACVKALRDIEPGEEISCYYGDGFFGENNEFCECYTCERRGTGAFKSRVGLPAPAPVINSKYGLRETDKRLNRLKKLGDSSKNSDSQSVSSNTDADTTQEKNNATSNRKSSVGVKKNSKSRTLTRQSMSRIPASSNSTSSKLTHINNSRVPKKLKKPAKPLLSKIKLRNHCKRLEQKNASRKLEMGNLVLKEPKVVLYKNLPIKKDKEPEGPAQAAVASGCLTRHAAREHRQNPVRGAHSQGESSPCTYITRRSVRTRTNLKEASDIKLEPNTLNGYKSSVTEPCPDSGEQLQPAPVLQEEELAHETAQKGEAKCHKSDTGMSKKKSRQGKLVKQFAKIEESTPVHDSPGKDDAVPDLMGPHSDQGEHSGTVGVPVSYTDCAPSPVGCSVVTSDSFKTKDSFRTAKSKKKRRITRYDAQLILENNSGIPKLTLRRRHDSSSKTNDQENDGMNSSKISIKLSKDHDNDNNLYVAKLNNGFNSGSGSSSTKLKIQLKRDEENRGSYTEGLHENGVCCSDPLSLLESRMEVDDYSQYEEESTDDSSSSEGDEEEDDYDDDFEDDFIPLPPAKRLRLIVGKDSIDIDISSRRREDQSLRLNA
Protein arginine N-methyltransferase 3 (Homo sapiens), sequence (O60678 2-531 limits assumed): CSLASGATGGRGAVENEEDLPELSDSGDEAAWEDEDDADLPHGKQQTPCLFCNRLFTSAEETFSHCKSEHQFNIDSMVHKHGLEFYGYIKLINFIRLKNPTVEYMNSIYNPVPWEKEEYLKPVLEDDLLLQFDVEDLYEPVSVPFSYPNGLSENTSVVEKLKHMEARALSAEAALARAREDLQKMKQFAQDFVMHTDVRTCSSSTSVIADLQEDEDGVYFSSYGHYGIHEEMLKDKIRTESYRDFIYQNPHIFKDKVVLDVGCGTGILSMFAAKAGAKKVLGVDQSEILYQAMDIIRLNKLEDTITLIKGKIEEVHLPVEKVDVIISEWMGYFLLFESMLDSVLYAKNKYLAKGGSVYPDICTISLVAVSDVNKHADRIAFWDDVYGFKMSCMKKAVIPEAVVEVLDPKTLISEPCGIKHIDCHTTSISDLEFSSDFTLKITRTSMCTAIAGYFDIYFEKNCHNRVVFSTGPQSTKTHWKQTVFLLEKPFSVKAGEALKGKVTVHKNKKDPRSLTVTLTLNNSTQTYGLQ

inhibition [1]: inactive
IC50 [2]: > 20 µM
inhibition [3]: inactive
IC50 [4]: > 20 µM
Ka [5]: 3.1 10^5/M/s
inhibition [6]: inactive
IC50 [7]: > 20 µM
-TdeltaS [8]: -5 kcal/mol
deltaS [8]: 17 cal/mol.K
inhibition [9]: inactive
IC50 [10]: 0.088 µM
Kdiss [11]: 3 10^-2/s
IC50 [12]: > 20 µM
inhibition [13]: inactive
inhibition [14]: inactive
inhibition [15]: inactive
solubility kinetic [16]: 363 µg/mL (≈ 915 µM)
IC50 (MDA-MB-231): > 10 µM
IC50 [17]: > 20 µM
IC50 [18]: > 20 µM
Ratio IC50 (Homo sapiens): 2
IC50 [19]: > 20 µM
IC50 [20]: > 20 µM
IC50 [21]: > 20 µM
IC50 (Aurora kinase A): > 20 µM
IC50 [22]: > 20 µM
IC50 [24]: > 20 µM
inhibition [25]: inactive
IC50 [26]: > 20 µM
IC50 [27]: > 20 µM
inhibition [28]: inactive
IC50 [29]: > 20 µM
Structure (SMILES): C[C@H]1CC(=O)Nc2cc(C(=O)NCCC3CC3)ccc2N1C(=O)N1CC2CC2C1 (some centres undefined)
IC50 (Hs-578T): > 10 µM
IC50 [23]: > 10 µM
